Measurements published in ChEMBL document CHEMBL5154735, “Interaction of A3 adenosine receptor ligands with the human multidrug transporter ABCG2” (Eur J Med Chem, 2022).

Tests used:
ABCG2 [1] = biological target: T1, ABCG2 (Homo sapiens, UniProt Q9UNQ0); test: Effect on human ABCG2 transporter preincubated for 2 mins followed by ATP addition assessed as basal ATPase activity at 10 uM and measured after 20 mins by colorimetric assay relative to control; settings: read-out: Activity
T1 sequence (Q9UNQ0 whole entry): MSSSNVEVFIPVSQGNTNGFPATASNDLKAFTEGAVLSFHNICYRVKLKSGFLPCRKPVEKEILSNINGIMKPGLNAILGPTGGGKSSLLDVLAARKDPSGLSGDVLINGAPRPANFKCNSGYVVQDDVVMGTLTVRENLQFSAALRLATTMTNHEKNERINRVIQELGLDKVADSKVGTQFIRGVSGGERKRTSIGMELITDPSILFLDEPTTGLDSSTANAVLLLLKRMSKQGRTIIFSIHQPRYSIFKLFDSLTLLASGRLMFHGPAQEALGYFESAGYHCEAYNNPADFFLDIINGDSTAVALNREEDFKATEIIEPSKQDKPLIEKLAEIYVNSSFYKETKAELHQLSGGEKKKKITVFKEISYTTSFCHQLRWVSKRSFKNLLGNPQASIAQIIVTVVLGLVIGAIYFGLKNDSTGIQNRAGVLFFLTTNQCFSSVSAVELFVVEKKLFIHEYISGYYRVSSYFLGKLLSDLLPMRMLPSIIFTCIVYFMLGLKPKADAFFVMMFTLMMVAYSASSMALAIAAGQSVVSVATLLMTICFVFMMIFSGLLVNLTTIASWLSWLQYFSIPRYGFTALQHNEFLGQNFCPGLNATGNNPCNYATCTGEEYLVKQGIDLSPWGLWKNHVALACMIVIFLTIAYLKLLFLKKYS
Procedure, shortened: (§1)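 Total membrane vesicles from High-Five insect cells expressing human ABCG2 (hypotonic lysis, differential centrifugation), 10 μg protein/tube, in MES-Tris pH 6.8 buffer with KCl, MgCl2, NaN3, EGTA, ouabain, DTT. Compound in DMSO added ± sodium orthovanadate (0.3 mM), DMSO control. Preincubated 2 min at 37°C, then 5 mM ATP, 20 min. SDS stop, Pi measured colorimetrically. Three independent experiments in duplicate, mean ± SE.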

ABCG2 [2] = biological target: T1, ABCG2; test: Activation of human ABCG2-mediated ATPase activity preincubated for 2 mins followed by ATP addition at 2.5 uM and measured after 20 mins by colorimetric assay relative to control; settings: read-out: Activity; procedure, shortened: as §1
ABCG2 [3] = biological target: T1, ABCG2; test: Activation of human ABCG2-mediated ATPase activity preincubated for 2 mins followed by ATP addition at 2.5 M and measured after 20 mins by colorimetric assay relative to control; design: dose or concentration left out as unconfirmed; settings: read-out: Activity; procedure, shortened: as §1
ABCG2 [4] = biological target: T1, ABCG2; test: Effect on human ABCG2 transporter preincubated for 2 mins followed by ATP addition assessed as basal ATPase activity at 2.5 uM and measured after 20 mins by colorimetric assay relative to control; settings: read-out: Activity; procedure, shortened: as §1
ABCG2 [5] = biological target: T1, ABCG2; test: Inhibition of human ABCG2-mediated ATPase activity preincubated for 2 mins followed by ATP addition at 10 uM and measured after 20 mins by colorimetric assay relative to control; procedure, shortened: as §1
ABCG2 [6] = biological target: T1, ABCG2; test: Inhibition of human ABCG2-mediated ATPase activity preincubated for 2 mins followed by ATP addition at 2.5 uM and measured after 20 mins by colorimetric assay relative to control; procedure, shortened: as §1
ABCG2 [7] = biological target: T1, ABCG2; test: Inhibition of human ABCG2 in human R5 cells assessed as inhibition of mitoxantrone efflux at 10 uM measured by flow cytometric analysis relative to control; assay type: cell-based; settings: probe mitoxantrone
Procedure, shortened: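 HEK293 cells transfected with full-length ABCG2 (R-5) or empty pcDNA vector, grown in MEM with 10% FBS and 2 mg/ml G418. Cells incubated in IMDM with 5% FBS, 5 μM mitoxantrone (final) ± compound, 37°C for 45 min. Washed in cold IMDM, resuspended in cold PBS with 1% BSA, read by flow cytometry.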

[8] = biological target: T2, Broad substrate specificity ATP-binding cassette transporter ABCG2 (Homo sapiens, UniProt Q9UNQ0); test: Inhibition of human ABCG2-mediated ATPase activity preincubated for 2 mins followed by ATP addition and measured after 20 mins by colorimetric assay; procedure, shortened: as §1
T2 sequence (Q9UNQ0 whole entry): T1 sequence (Q9UNQ0 whole entry)

ABCG2 [9] = biological target: T1, ABCG2; test: Activation of human ABCG2-mediated ATPase activity preincubated for 2 mins followed by ATP addition at 10 M and measured after 20 mins by colorimetric assay relative to control; design: dose or concentration left out as unconfirmed; settings: read-out: Activity; procedure, shortened: as §1
Adenosine receptor A3 = biological target: T3, Adenosine receptor A3 (Homo sapiens, UniProt P0DMS8); test: Binding affinity towards human adenosine A3 receptor
T3 sequence (P0DMS8 whole entry): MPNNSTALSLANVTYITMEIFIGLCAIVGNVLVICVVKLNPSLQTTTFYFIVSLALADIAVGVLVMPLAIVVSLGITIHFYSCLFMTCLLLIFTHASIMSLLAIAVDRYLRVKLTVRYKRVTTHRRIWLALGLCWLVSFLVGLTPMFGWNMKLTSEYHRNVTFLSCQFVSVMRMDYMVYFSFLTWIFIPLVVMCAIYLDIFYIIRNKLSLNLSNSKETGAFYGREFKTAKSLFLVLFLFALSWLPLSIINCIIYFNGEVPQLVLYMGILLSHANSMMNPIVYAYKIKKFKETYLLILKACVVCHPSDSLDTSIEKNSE

ABCG2 [10] = biological target: T1, ABCG2; test: Activation of human ABCG2-mediated ATPase activity preincubated for 2 mins followed by ATP addition at 100 nM and measured after 20 mins by colorimetric assay relative to control; settings: read-out: Activity; procedure, shortened: as §1
[11] = biological target: T2, Broad substrate specificity ATP-binding cassette transporter ABCG2; test: Activation of human ABCG2-mediated ATPase activity preincubated for 2 mins followed by ATP addition and measured after 20 mins by colorimetric assay; procedure, shortened: as §1
ABCG2 [12] = biological target: T1, ABCG2; test: Activation of human ABCG2-mediated ATPase activity preincubated for 2 mins followed by ATP addition at 10 uM and measured after 20 mins by colorimetric assay relative to control; settings: read-out: Activity; procedure, shortened: as §1

`CNC(=O)C12CC1[C@@H](n1cnc3c(NCc4cccc(Cl)c4)nc(C#Cc4ccccc4)nc31)[C@H](O)[C@@H]2O` (single isomer, unassigned) showed an activity at 20 min, 10 µM (ABCG2 [1]) of at most 30% and an activity at 20 min, 2.5 µM (ABCG2 [2]) of 51.3%.
`CNC(=O)C12CC1[C@@H](n1cnc3c(NC)nc(C#Cc4ccc(Cl)s4)nc31)[C@H](O)[C@@H]2O` (single isomer, unassigned) was tested, and the activity at 20 min (ABCG2 [3]) was 59.2%.
`OCC12CC1[C@@H](n1cnc3c(NCc4cccc(-n5cc(-c6ccc(F)c(F)c6)nn5)c4)nc(C#Cc4ccc(F)cc4)nc31)[C@H](O)[C@@H]2O` (single isomer, unassigned) gave an activity at 20 min, 10 µM (ABCG2 [1]) of at most 30% and an activity at 20 min, 2.5 µM (ABCG2 [4]) of at most 30%.
Compound `CNC(=O)C12CC1[C@@H](n1cnc3c(NCc4cccc(-n5cc(-c6ccc(F)c(F)c6)nn5)c4)nc(C#Cc4ccc(F)cc4)nc31)[C@H](O)[C@@H]2O` (single isomer, unassigned) has an inhibition at 20 min, 10 µM (ABCG2 [5]) of 74.7%, an inhibition at 20 min, 2.5 µM (ABCG2 [6]) of 54.4% and an inhibition at 10 µM (ABCG2 [7]) of 102%. For the same compound, the IC50 [8] was 2590 nM.
Work on `CNc1nc(C#Cc2ccc(Cl)s2)nc2c1ncn2[C@@H]1C2CC2(C(=O)OC)[C@@H](O)[C@H]1O` (single isomer, unassigned) yielded an activity at 20 min (ABCG2 [9]) of 79% and an activity at 20 min (ABCG2 [3]) of 89.1%.
With `CNC(=O)C12CC1[C@@H](n1cnc3c(NCc4cccc(-n5cc(-c6ccc(F)c(F)c6)nn5)c4)nc(C#Cc4ccc(F)c(F)c4)nc31)[C@H](O)[C@@H]2O` (single isomer, unassigned) the inhibition at 20 min, 2.5 µM (ABCG2 [6]) was 43.5%, the inhibition at 10 µM (ABCG2 [7]) was 92.5% and the IC50 [8] was 2570 nM.
Work on `CCOC(=O)C12CC1[C@@H](n1ccc3c(NCCCc4ccc(OC)c(O)c4)nc(C#Cc4ccccc4)nc31)[C@H](O)[C@@H]2O` (single isomer, unassigned) yielded a Ki (Adenosine receptor A3) of at least 99 nM and an activity at 20 min, 0.1 µM (ABCG2 [10]) of 55.9%.
Work on `CCCNc1nc(C#Cc2ccc(Cl)s2)nc2c1ncn2[C@@H]1C2CC2(C(=O)NC)[C@@H](O)[C@H]1O` (single isomer, unassigned) yielded an activity at 20 min (ABCG2 [9]) of 40% and an activity at 20 min (ABCG2 [3]) of 77.9%.
`CNC(=O)C12CC1[C@@H](n1cnc3c(NCc4cccc(-n5cc(-c6ccc(F)c(F)c6)nn5)c4)nc(C#Cc4ccc(C(F)(F)F)cc4)nc31)[C@H](O)[C@@H]2O` (single isomer, unassigned) showed an inhibition at 20 min, 10 µM (ABCG2 [5]) of 44.5% and an activity at 20 min, 2.5 µM (ABCG2 [4]) of at most 30%.
`OCC12CC1[C@@H](n1cnc3c(NCc4cccc(-n5cc(-c6ccc(F)c(F)c6)nn5)c4)nc(C#Cc4ccc(F)c(F)c4)nc31)[C@H](O)[C@@H]2O` (single isomer, unassigned) showed an activity at 20 min, 10 µM (ABCG2 [1]) of at most 30% and an activity at 20 min, 2.5 µM (ABCG2 [4]) of at most 30%.
Compound `CNC(=O)C12CC1[C@@H](n1cnc3c(NC4CC4c4ccc(F)c(F)c4)nc(C#Cc4cccc(F)c4)nc31)[C@H](O)[C@@H]2O` (single isomer, unassigned) has an activity at 20 min, 2.5 µM (ABCG2 [2]) of 111%, an EC50 [11] of 16 nM and an inhibition at 10 µM (ABCG2 [7]) of 100%. It also gave an activity at 20 min, 10 µM (ABCG2 [12]) of 46.7%.
In the case of `CNC(=O)C12CC1[C@@H](n1cnc3c(NCc4cccc(-n5cc(-c6ccc(F)c(F)c6)nn5)c4)nc(C#Cc4cc(F)cc(F)c4)nc31)[C@H](O)[C@@H]2O` (single isomer, unassigned), the inhibition at 20 min, 10 µM (ABCG2 [5]) is reported as 49.4% and the inhibition at 20 min, 2.5 µM (ABCG2 [6]) is reported as 44.7%.
`CNC(=O)C12CC1[C@@H](n1cnc3c(C)nc(C#Cc4ccc(F)c(F)c4)nc31)[C@H](O)[C@@H]2O` (single isomer, unassigned) was tested, and the activity at 20 min, 2.5 µM (ABCG2 [2]) was 49.6%, the activity at 20 min, 10 µM (ABCG2 [12]) was 72.6% and the Ki (Adenosine receptor A3) was at least 99 nM.
With `CNC(=O)C12CC1[C@@H](n1cnc3c(NCc4cccc(Cl)c4)nc(C#Cc4ccc(F)cc4)nc31)[C@H](O)[C@@H]2O` (single isomer, unassigned) the activity at 20 min, 2.5 µM (ABCG2 [2]) was 60.3% and the activity at 20 min, 10 µM (ABCG2 [12]) was 49.3%.
Work on `CNC(=O)C12CC1[C@@H](n1cnc3c(NCc4cccc(-n5cc(-c6ccc(F)c(F)c6)nn5)c4)nc(C#Cc4ccc(F)cc4F)nc31)[C@H](O)[C@@H]2O` (single isomer, unassigned) yielded an inhibition at 20 min, 10 µM (ABCG2 [5]) of 57.1% and an activity at 20 min, 2.5 µM (ABCG2 [4]) of at most 30%.
In the case of `CNC(=O)[C@H]1O[C@@H](n2cnc3c(NCc4cccc(I)c4)nc(Cl)nc32)[C@H](O)[C@@H]1O` [NAMODENOSON], the EC50 [11] is reported as 1420 nM, the activity at 20 min (ABCG2 [9]) is reported as 69.9% and the activity at 20 min (ABCG2 [3]) is reported as 101%.
